Active and inactive are the calls of the source. The calls are words filed in the database; no cut-off is given here.

Test [1] deals with MDA-MB-231. Kind of test: Induction of apoptosis in human MDA-MB-231 cells assessed as viable cells compound treated 1 hr post 10 mM ROS inhibitor NAC addition measured after 24 hrs by Annexin-V/PI staining based flow cytometry (reference value: 84.94%). In kind it is functional.
Test [2] concerns MDA-MB-231. The experiment in a line: Induction of apoptosis in human MDA-MB-231 cells assessed as late apoptotic cells compound treated 1 hr post 10 mM ROS inhibitor NAC addition measured after 24 hrs by Annexin-V/PI staining based flow cytometry (reference value: 2.91%). Type of test: functional.
Test [3] relates to MCF7. The experiment in a line: Induction of cell cycle arrest in human MCF7 cells assessed as accumulation at subG1 phase at IC50 concentration measured after 24 hrs by propidium iodide staining based flow cytometry. Type of test: functional. An outline of the steps: (§1)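 1×10^6 cells seeded in six-well plates and treated 24 h. Floating and trypsinized adherent cells pooled and fixed in 70% ethanol. Cells washed in PBS, then stained 30 min at room temperature in the dark with 30 µg/mL propidium iodide in PBS containing RNase A. DNA content measured by flow cytometry.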

The test system of test [4] is MDA-MB-231. Kind of test: Induction of apoptosis in human MDA-MB-231 cells assessed as viable cells at 11 uM measured after 24 hrs by Annexin-V/PI staining based flow cytometry (reference value: 71.87%). Type of test: functional. As to conditions: MDA-MB-231, 24 h, read-out: Activity. A digest of the protocol: (§2)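 MDA-MB-231 cells (1×10^6) seeded in six-well plates, grown overnight, then exposed 24 h to 11 or 22 µM. Cells trypsinized, washed in PBS, stained with Annexin-V-FITC and propidium iodide using a kit, and analysed by flow cytometry. Compared with untreated vehicle control.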
In general terms: Flow cytometry measures light scatter and fluorescence of single cells or particles in a stream.

Test [5] has as its system MDA-MB-231. The experiment in a line: Induction of apoptosis in human MDA-MB-231 cells assessed as viable cells at 22 uM measured after 24 hrs by Annexin-V/PI staining based flow cytometry (reference value: 71.87%). Type of test: functional. The note with it: MDA-MB-231, 24 h, read-out: Activity. An outline of the steps:
as §2

For test [6], the system named is HCT-116. Kind of test: Induction of cell cycle arrest in human HCT116 cells assessed as accumulation at subG1 phase at IC50 concentration measured after 24 hrs by propidium iodide staining based flow cytometry. Type of test: functional. An outline of the steps:
as §1

The subject of test [7] is MDA-MB-231. The experiment in a line: Induction of apoptosis in human MDA-MB-231 cells assessed as early apoptotic cells at 22 uM measured after 24 hrs by Annexin-V/PI staining based flow cytometry (reference value: 19.77%). Type of test: functional. An outline of the steps: as §2
Test [8] has as its system MDA-MB-231. The experiment in a line: Induction of apoptosis in human MDA-MB-231 cells assessed as early apoptotic cells compound treated 1 hr post 10 mM ROS inhibitor NAC addition measured after 24 hrs by Annexin-V/PI staining based flow cytometry (reference value: 11.31%). Type of test: functional.
Test [9] has as its system MDA-MB-231. Kind of test: Induction of apoptosis in human MDA-MB-231 cells assessed as necrotic cells at 22 uM measured after 24 hrs by Annexin-V/PI staining based flow cytometry (reference value: 2.24%). Type of test: functional. A digest of the protocol:
as §2

Test [10] relates to MDA-MB-231. The experiment in a line: Induction of apoptosis in human MDA-MB-231 cells assessed as early apoptotic cells at 11 uM measured after 24 hrs by Annexin-V/PI staining based flow cytometry (reference value: 19.77%). Type of test: functional. An outline of the steps:
as §2

For test [11], the system named is MDA-MB-231. Kind of test: Induction of apoptosis in human MDA-MB-231 cells assessed as necrotic cells measured compound treated 1 hr post 10 mM ROS inhibitor NAC addition measured after 24 hrs by Annexin-V/PI staining based flow cytometry (reference value: 0.84%). Type of test: functional.
For test [12], the system named is MCF7. Kind of test: Antiproliferative activity against human MCF7 cells after 24 hrs by MTT assay. The note with it: MCF7, 24 h. Type of test: functional, cell-based. An outline of the steps:
(§3)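 1×10^4 cells/well seeded in DMEM with 10% FBS and antibiotic-antimycotic, grown 24 h at 37 °C under 5% CO2. Compounds diluted in phenol red-free DMEM with 2% FBS and given for 24 h, with vehicle control. MTT (5 mg/mL, 20 µL) added for 3 h. Formazan dissolved in DMSO, absorbance read at 570 nm. IC50 is the concentration giving 50% growth inhibition.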
On the technique in general: Formazan colour is commonly taken as a measure of viable cells.

Test [13] concerns PC-3. Kind of test: Antiproliferative activity against human PC3 cells after 24 hrs by MTT assay. In kind it is functional, cell-based. The note with it: PC-3, 24 h. An outline of the steps:
as §3

The test system of test [14] is MDA-MB-231. Kind of test: Increase in phosphorylated p38 level in human MDA-MB-231 cells after 24 hrs by western blot analysis. Type of test: functional, cell-based. An outline of the steps: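 MDA-MB-231 cells (1×10^6) seeded 24 h, then treated 24 h at 11 and 22 µM. Cells lysed in ice-cold RIPA and protein measured by Bradford. 40 µg protein run on SDS-PAGE and transferred to PVDF. Membranes blocked with 1% BSA, probed overnight at 4 °C for p-p38 and total p38, then with HRP secondary for 2 h.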
(Immunoblotting shows a protein as a band on a membrane.)

The subject of test [15] is MDA-MB-231. Kind of test: Antiproliferative activity against human MDA-MB-231 cells after 24 hrs by MTT assay. In kind it is functional, cell-based. The note with it: MDA-MB-231, 24 h. An outline of the steps:
as §3

Test [16] deals with MDA-MB-231. Kind of test: Induction of apoptosis in human MDA-MB-231 cells assessed as early apoptotic cells measured after 24 hrs by Annexin-V/PI staining based flow cytometry (reference value: 11.31%). In kind it is functional.
Test [17] deals with MDA-MB-231. The experiment in a line: Induction of apoptosis in human MDA-MB-231 cells assessed as late apoptotic cells at 22 uM measured after 24 hrs by Annexin-V/PI staining based flow cytometry (reference value: 6.11%). In kind it is functional. A digest of the protocol:
as §2

For test [18], the system named is MDA-MB-231. Kind of test: Induction of apoptosis in human MDA-MB-231 cells assessed as viable cells measured after 24 hrs by Annexin-V/PI staining based flow cytometry (reference value: 84.94%). In kind it is functional.
In test [19] the test system is MDA-MB-231. Kind of test: Effect on phosphorylated p38 level in human MDA-MB-231 cells at 11 uM after 24 hrs by western blot analysis pretreated with ROS inhibitor NAC. Type of test: functional, cell-based. A digest of the protocol:
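MDA-MB-231 cells pretreated with NAC, then exposed to compound at 11 µM for 24 h. Lysates in RIPA quantified by Bradford. 40 µg protein resolved by SDS-PAGE and blotted to PVDF. Membranes blocked with 1% BSA, probed overnight at 4 °C for phospho-p38 and p38, then with HRP secondary.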

Test [20] relates to PC-3. The experiment in a line: Induction of cell cycle arrest in human PC3 cells assessed as accumulation at subG1 phase at IC50 concentration measured after 24 hrs by propidium iodide staining based flow cytometry. In kind it is functional. An outline of the steps:
as §1

The test system of test [21] is MDA-MB-231. The experiment in a line: Induction of reactive oxygen species production in human MDA-MB-231 cells after 24 hrs by DCFH-DA dye based flow cytometry. Type of test: functional, cell-based. An outline of the steps: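 MDA-MB-231 cells (1×10^6) seeded 24 h in six-well plates, then treated 24 h. Cells harvested, washed in PBS and fixed in absolute methanol. Cells resuspended in PBS with 15 µg/mL DCFH-DA for 30 min in the dark, then pelleted, taken up in PBS, and fluorescence read by flow cytometry.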

The subject of test [22] is U-937. The experiment in a line: Induction of cell cycle arrest in human U937 cells assessed as accumulation at subG1 phase at IC50 concentration measured after 24 hrs by propidium iodide staining based flow cytometry. In kind it is functional. An outline of the steps:
as §1

Test [23] concerns MDA-MB-231. Kind of test: Induction of apoptosis in human MDA-MB-231 cells assessed as late apoptotic cells at 11 uM measured after 24 hrs by Annexin-V/PI staining based flow cytometry (reference value: 6.11%). Type of test: functional. An outline of the steps:
as §2

The subject of test [24] is MDA-MB-231. Kind of test: Induction of apoptosis in human MDA-MB-231 cells assessed as necrotic cells measured after 24 hrs by Annexin-V/PI staining based flow cytometry (reference value: 0.84%). In kind it is functional.
The subject of test [25] is HEK293. The experiment in a line: Cytotoxicity against human HEK293 cells after 24 hrs by MTT assay. In kind it is cell-based. As to conditions: HEK293, 24 h. A digest of the protocol: as §3
The subject of test [26] is MDA-MB-231. Kind of test: Induction of cell cycle arrest in human MDA-MB-231 cells assessed as accumulation at subG1 phase at IC50 concentration measured after 24 hrs by propidium iodide staining based flow cytometry. Type of test: functional. An outline of the steps:
as §1

Test [27] deals with MDA-MB-231. The experiment in a line: Induction of apoptosis in human MDA-MB-231 cells assessed as necrotic cells at 11 uM measured after 24 hrs by Annexin-V/PI staining based flow cytometry (reference value: 2.24%). Type of test: functional. An outline of the steps: as §2
Test [28] relates to HCT-116. The experiment in a line: Antiproliferative activity against human HCT116 cells after 24 hrs by MTT assay. In kind it is functional, cell-based. The note with it: HCT-116, 24 h. A digest of the protocol: as §3
Test [29] deals with MDA-MB-231. Kind of test: Induction of apoptosis in human MDA-MB-231 cells assessed as late apoptotic cells measured after 24 hrs by Annexin-V/PI staining based flow cytometry (reference value: 2.91%). Type of test: functional.
Test [30] relates to U-937. Kind of test: Antiproliferative activity against human U937 cells after 24 hrs by MTT assay. Type of test: functional, cell-based. As to conditions: U-937, 24 h. An outline of the steps:
as §3

`COC1=C(OC)C(O)(CCn2cc(-c3ccc(C(C)(C)C)cc3)nn2)NC1=O` (centres undefined): the Activity in [1] turned out to be 81.36%; in test [2], 3.61%; in test [7], 41.92%; in [8], 13.91%; in test [9] it was 2.35%; in [10], 27.35%. For the same compound, the Activity in test [11] was 1.112%; in test [14], “Dose-dependent effect”; in test [16], 32.05%; in [17], 6.95%; in test [18] it was 56.21%; in test [23], 3.38%. In addition, the Activity in test [24] turned out to be 0.76%; in test [27], 1.48%; in [29] it was 10.98%. Further, the result in test [3], in test [6], in test [20], in [21], in test [22] and in [26] was Active. Further, the viability at 11 µM in test [4] turned out to be 67.8%. Moreover, the viability at 22 µM in [5] worked out at 48.8%. The IC50 – broadly, the concentration that gives 50% inhibition – was greater than 100 µM in [12]; 30.4 µM in test [13]; 11.3 µM in [15]; 62 µM in test [25]; 50.3 µM in [28]; greater than 100 µM in test [30]. In addition, in [19], the outcome was inactive.

In the case of `O=C1NC(O)(CCn2cc(-c3ccccc3)nn2)C(OCc2ccccc2)=C1OCc1ccccc1` (centres undefined), the outcome in test [3], in test [6], in [20], in [21], in test [22] and in test [26] was Active. The IC50 in test [12] is 20.5 µM; in test [13], greater than 100 µM; in [15], 21.1 µM; in test [25], greater than 100 µM; in [28], 53.4 µM; in [30], 21.5 µM.

Consider `COC1=C(OC)C(O)(CCn2cc(-c3ccccc3)nn2)NC1=O` (centres undefined), for which the result in test [3], in test [6], in [20], in [21], in [22] and in test [26] was Active. Also, the IC50 is 22.6 µM in test [12]; 35.3 µM in test [13]; 18.3 µM in [15]; 62 µM in [25]; 46.3 µM in test [28]; 20.3 µM in test [30].

The record behind these values is ChEMBL document CHEMBL3297682, “Synthesis and anticancer activity of γ-(triazolyl ethylidene)butenolides and polyfunctional pyrrolinones” (Eur J Med Chem, 2014).
